According to ChEMBL document CHEMBL4715736, “Identification of anticancer agents based on the thieno[2,3-b]pyridine and 1H-pyrazole molecular scaffolds” (2016):

Legend:
Type in all cases: functional
[1] = test system: HCC 2998; assay: Growth inhibition of human HCC 2998 cells assessed as cell growth at 0.1 uM incubated for 48 hrs by sulforhodamine B assay relative to control; details: read-out: Activity
Outline: (§1)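 NCI Developmental Therapeutics Program NCI60 panel. Compounds that were active in the 10 µM one-dose screen went on to dose–response testing. Growth at each concentration is expressed relative to untreated control (100%). GI50 (concentration giving 50% of maximal inhibition of proliferation) and TGI (concentration giving total growth inhibition) were derived from the curves.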

[2] = test system: LOX IMVI; assay: Growth inhibition of human LOX IMVI cells assessed as cell growth at 0.1 uM incubated for 48 hrs by sulforhodamine B assay relative to control; details: read-out: Activity
[3] = test system: 786-0; assay: Growth inhibition of human 786-0 cells incubated for 48 hrs by sulforhodamine B assay; details: for CC50: read-out: LC50 (the source's name); outline: as §1
[4] = test system: HCT-15; assay: Growth inhibition of human HCT-15 cells incubated for 48 hrs by sulforhodamine B assay
Outline: (§2)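 NCI60 panel at the NCI Developmental Therapeutics Program. Only compounds active in the 10 µM screen went to dose-response testing. GI50, the concentration giving 50% of maximal inhibition of proliferation, and TGI, the concentration giving total growth inhibition, were derived from the dose-response curves.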

[5] = test system: KM12; assay: Growth inhibition of human KM12 cells assessed as cell growth at 1 uM incubated for 48 hrs by sulforhodamine B assay relative to control; details: read-out: Activity
[6] = test system: SK-MEL-5; assay: Growth inhibition of human SK-MEL-5 cells assessed as cell growth at 0.01 uM incubated for 48 hrs by sulforhodamine B assay relative to control; details: read-out: Activity
[7] = test system: Hs-578T; assay: Growth inhibition of human Hs-578T cells incubated for 48 hrs by sulforhodamine B assay; details: for CC50: read-out: LC50 (the source's name); outline: as §2
[8] = test system: PC-3; assay: Growth inhibition of human PC-3 cells assessed as cell growth at 0.1 uM incubated for 48 hrs by sulforhodamine B assay relative to control; details: read-out: Activity
[9] = test system: KM12; assay: Growth inhibition of human KM12 cells assessed as cell growth at 100 uM incubated for 48 hrs by sulforhodamine B assay relative to control; details: read-out: Activity
[10] = test system: NCI-H322M; assay: Growth inhibition of human NCI-H322M cells assessed as cell growth at 1 uM incubated for 48 hrs by sulforhodamine B assay relative to control; details: read-out: Activity
[11] = test system: SK-MEL-2; assay: Growth inhibition of human SK-MEL-2 cells incubated for 48 hrs by sulforhodamine B assay
Outline: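 NCI DTP 60-line human tumour panel. Dose-response curves were run only for ligands active in the initial 10 µM screen. GI50 (concentration giving 50% of maximal inhibition of proliferation) and TGI (concentration giving total growth inhibition) were derived from these curves.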

[12] = test system: A549; assay: Growth inhibition of human A549/ATCC cells assessed as cell growth at 0.1 uM incubated for 48 hrs by sulforhodamine B assay relative to control; details: read-out: Activity; outline: as §1
[13] = test system: ACHN; assay: Growth inhibition of human ACHN cells incubated for 48 hrs by sulforhodamine B assay; outline: as §1
[14] = test system: HCT-15; assay: Growth inhibition of human HCT-15 cells assessed as cell growth at 0.1 uM incubated for 48 hrs by sulforhodamine B assay relative to control; details: read-out: Activity
[15] = test system: NCI-H226; assay: Growth inhibition of human NCI-H226 cells assessed as cell growth at 1 uM incubated for 48 hrs by sulforhodamine B assay relative to control; details: read-out: Activity
[16] = test system: HOP-62; assay: Growth inhibition of human HOP-62 cells assessed as cell growth at 0.1 uM incubated for 48 hrs by sulforhodamine B assay relative to control; details: read-out: Activity
[17] = test system: MDA-MB-231; assay: Growth inhibition of human MDA-MB-231 cells assessed as cell growth at 100 uM incubated for 48 hrs by sulforhodamine B assay relative to control; details: read-out: Activity
[18] = test system: COLO 205; assay: Growth inhibition of human COLO 205 cells assessed as cell growth at 0.01 uM incubated for 48 hrs by sulforhodamine B assay relative to control; details: read-out: Activity; outline: as §1
[19] = test system: HCT-116; assay: Growth inhibition of human HCT-116 cells assessed as cell growth at 1 uM incubated for 48 hrs by sulforhodamine B assay relative to control; details: read-out: Activity
[20] = test system: SR; assay: Growth inhibition of human SR cells assessed as cell growth at 0.01 uM incubated for 48 hrs by sulforhodamine B assay relative to control; details: read-out: Activity
[21] = test system: PC-3; assay: Growth inhibition of human PC-3 cells assessed as cell growth at 0.01 uM incubated for 48 hrs by sulforhodamine B assay relative to control; details: read-out: Activity
[22] = test system: CAKI-1; assay: Growth inhibition of human CAKI-1 cells incubated for 48 hrs by sulforhodamine B assay; details: for CC50: read-out: LC50 (the source's name); outline: as §1
[23] = test system: SF-295; assay: Growth inhibition of human SF-295 cells assessed as cell growth at 0.1 uM incubated for 48 hrs by sulforhodamine B assay relative to control; details: read-out: Activity
[24] = test system: UACC-62; assay: Growth inhibition of human UACC-62 cells assessed as cell growth at 0.1 uM incubated for 48 hrs by sulforhodamine B assay relative to control; details: read-out: Activity
[25] = test system: NCI-H23; assay: Growth inhibition of human NCI-H23 cells assessed as cell growth at 0.1 uM incubated for 48 hrs by sulforhodamine B assay relative to control; details: read-out: Activity
[26] = test system: OVCAR-8; assay: Growth inhibition of human OVCAR-8 cells assessed as cell growth at 0.01 uM incubated for 48 hrs by sulforhodamine B assay relative to control; details: read-out: Activity
[27] = test system: HOP-92; assay: Growth inhibition of human HOP-92 cells assessed as cell growth at 100 uM incubated for 48 hrs by sulforhodamine B assay relative to control; details: read-out: Activity
[28] = test system: COLO 205; assay: Growth inhibition of human COLO 205 cells assessed as cell growth at 1 uM incubated for 48 hrs by sulforhodamine B assay relative to control; details: read-out: Activity; outline: as §1
[29] = test system: Malme-3M; assay: Growth inhibition of human Malme-3M cells assessed as cell growth at 1 uM incubated for 48 hrs by sulforhodamine B assay relative to control; details: read-out: Activity
[30] = test system: M14; assay: Growth inhibition of human M14 cells incubated for 48 hrs by sulforhodamine B assay; outline: as §2
[31] = test system: A549; assay: Growth inhibition of human A549/ATCC cells assessed as cell growth at 0.01 uM incubated for 48 hrs by sulforhodamine B assay relative to control; details: read-out: Activity; outline: as §1
[32] = test system: MDA-MB-468; assay: Growth inhibition of human MDA-MB-468 cells incubated for 48 hrs by sulforhodamine B assay; details: for CC50: read-out: LC50 (the source's name); outline: as §2
[33] = test system: NCI-H522; assay: Growth inhibition of human NCI-H522 cells assessed as cell growth at 0.01 uM incubated for 48 hrs by sulforhodamine B assay relative to control; details: read-out: Activity
[34] = test system: OVCAR-4; assay: Growth inhibition of human OVCAR-4 cells assessed as cell growth at 0.01 uM incubated for 48 hrs by sulforhodamine B assay relative to control; details: read-out: Activity
[35] = test system: CAKI-1; assay: Growth inhibition of human CAKI-1 cells assessed as cell growth at 1 uM incubated for 48 hrs by sulforhodamine B assay relative to control; details: read-out: Activity; outline: as §1

## Nc1c(C(=O)Nc2ccccc2)sc2nc3c(cc12)CN(Cc1ccccc1)CC3
[1]
  growth at 0.1 µM: 97%
[2]
  growth at 0.1 µM: 102%
[3]
  GI50: 13 µM
  TGI: > 100 µM
  CC50: > 100 µM
[4]
  GI50: 24.7 µM
  LC50: > 100 µM
  TGI: > 100 µM
[5]
  growth at 1 µM: 88%
[6]
  growth at 0.01 µM: 104%
[7]
  GI50: 2.07 µM
  TGI: 7.55 µM
  CC50: > 100 µM
[8]
  growth at 0.1 µM: 91%
[9]
  growth at 100 µM: 25%
[10]
  growth at 1 µM: 91%
[11]
  GI50: 20.3 µM
  LC50: > 100 µM
  TGI: > 100 µM
[12]
  growth at 0.1 µM: 99%
[13]
  GI50: 5.5 µM
  TGI: > 100 µM
[13]; read-out: LC50 (the source's name)
  CC50: > 100 µM
[14]
  growth at 0.1 µM: 97%
[15]
  growth at 1 µM: 92%
[16]
  growth at 0.1 µM: 84%
[17]
  growth at 100 µM: 16%
[18]
  growth at 0.01 µM: 100%
[19]
  growth at 1 µM: 86%
[20]
  growth at 0.01 µM: 98%
[21]
  growth at 0.01 µM: 95%
[22]
  GI50: 19.7 µM
  TGI: > 100 µM
  CC50: > 100 µM
[23]
  growth at 0.1 µM: 90%
[24]
  growth at 0.1 µM: 92%
[25]
  growth at 0.1 µM: 101%
[26]
  growth at 0.01 µM: 100%
[27]
  growth at 100 µM: -30%
[28]
  growth at 1 µM: 93%
[29]
  growth at 1 µM: 87%
[30]
  GI50: 30.8 µM
  LC50 (concentration killing 50% of cells): > 100 µM
  TGI: > 100 µM
[31]
  growth at 0.01 µM: 98%
[32]
  GI50: 17 µM
  TGI: > 100 µM
  CC50: > 100 µM
[33]
  growth at 0.01 µM: 89%
[34]
  growth at 0.01 µM: 101%
[35]
  growth at 1 µM: 87%

## CN1CCc2nc3sc(C(N)=O)c(N)c3c(-c3cccs3)c2C1
[1]
  growth at 0.1 µM: 99%
[2]
  growth at 0.1 µM: 83%
[3]
  GI50: 4.41 µM
  TGI: > 100 µM
  CC50: > 100 µM
[4]
  GI50: 3.31 µM
  LC50: > 100 µM
  TGI: > 100 µM
[5]
  growth at 1 µM: 82%
[6]
  growth at 0.01 µM: 96%
[7]
  GI50: 3.07 µM
  TGI: 21.7 µM
  CC50: > 100 µM
[8]
  growth at 0.1 µM: 110%
[9]
  growth at 100 µM: 2%
[10]
  growth at 1 µM: 99%
[11]
  GI50: 2.67 µM
  LC50: > 100 µM
  TGI: 6.22 µM
[12]
  growth at 0.1 µM: 95%
[14]
  growth at 0.1 µM: 106%
[15]
  growth at 1 µM: 88%
[16]
  growth at 0.1 µM: 104%
[17]
  growth at 100 µM: 26%
[18]
  growth at 0.01 µM: 105%
[19]
  growth at 1 µM: 75%
[20]
  growth at 0.01 µM: 97%
[21]
  growth at 0.01 µM: 105%
[22]
  GI50: 2.82 µM
  TGI: > 100 µM
  CC50: > 100 µM
[23]
  growth at 0.1 µM: 103%
[24]
  growth at 0.1 µM: 105%
[25]
  growth at 0.1 µM: 95%
[26]
  growth at 0.01 µM: 106%
[27]
  growth at 100 µM: -1%
[28]
  growth at 1 µM: 69%
[29]
  growth at 1 µM: 131%
[30]
  GI50: 4.19 µM
  LC50 (concentration killing 50% of cells): > 100 µM
  TGI: 19.4 µM
[31]
  growth at 0.01 µM: 99%
[32]
  GI50: 1.75 µM
  TGI: 4.86 µM
  CC50: 41.7 µM
[33]
  growth at 0.01 µM: 96%
[34]
  growth at 0.01 µM: 110%
[35]
  growth at 1 µM: 82%
